Records with an inconclusive call do not appear.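 The calls were made as follows, unless noted: active = growth inhibition above 25% in both replicates, a cutoff set 3 SD above the mean; inconclusive = above 25% in only one replicate; inactive = the rest.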
What was measured:
[1] = S. cerevisiae growth inhibition in permissive medium (OD615), pilot counter-assay for S. cerevisiae lifespan shortening project, permissive growth control (AID 705); details: OD615, 24 h, at 10 µM, hits give high values
Outline: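 System: S. cerevisiae with engineered DeaD lifespan system. Medium: SC raffinose/galactose permissive medium. Doses: single compound dose of 10 µM, 0.25% DMSO final. Schedule: 24 h exposure, 30 °C. Measured by: OD615 turbidity read. Read-out: growth inhibition.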

[2] = S. cerevisiae growth inhibition in restrictive medium, OD615, pilot screen, restrictive growth control, yeast lifespan reduction project (AID 706;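 active = growth inhibition above a set limit, 3 SD over mean compound inhibition, in both replicates, cut at about 43% in these data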;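 also: modified DeaD lifespan yeast strain shifted to restrictive glucose medium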); details: OD615, 48 h, at 10 µM, hits give high values
Outline: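 Assay system – genetically modified Saccharomyces cerevisiae, DeaD replicative lifespan assay strain · Medium – CSMM-D glucose medium · Doses – 10 µM compound, 0.25% DMSO · Times – 4 h pre-incubation, 48 h exposure at 30 °C · Signal – optical density at 615 nm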

[3] = doxorubicin toxicity protection in MRP-1 cells – H69AR cells, CellTiter-Glo, duplicate, MRP-1 activator project, pilot screen (AID 807;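 active = viability increase at or above a cutoff of the median across tested compounds plus 3 SD, cut at about 8.5% in these data, passing the limit was not always enough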;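 also: compound pretreatment 18-22 h then 72 h combined with doxorubicin; 0% = doxorubicin alone and 100% = vehicle without doxorubicin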); details: H69AR viability with doxorubicin, CellTiter-Glo luminescence; at 10 µM; hits give high values
[4] = viability of PTEN-null HCT116 cells – cell-based, HCT116 clonal line, CellTiter-Glo, pilot screen (AID 824;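 active = viability at or below 27.92% in each of two runs, the all-compound median minus 4 SD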;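 also: 0% = 20 µM Hyamine control and 100% = vehicle cell control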); details: HCT116 PTEN-deleted viability, 60 h, at 10 µM, hits give low values
[5] = RAM pathway blockade in budding yeast – dse1pr::URA3 reporter, 5-FOA selection, pilot screen (AID 869;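 active = inhibition over a set limit, the all-compound mean plus 3 SD, in both replicate runs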;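 also: 0% = DMSO wells with no growth and 100% = 10 µM 1-NA-PP1 with full growth; RAM network block rescues cells from 5-FOA so hits raise OD615 growth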); details: S. cerevisiae dse1pr::URA3 5-FOA growth, OD615, 2 d; at 10 µM; hits give high values; strain carries analog-sensitive mutant Cbk1 kinase
[6] = viability of HCT116 without oncogenic beta-catenin – human colon tumor cells, pilot screen (AID 823;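 active = cell viability at or below a set limit in both duplicate runs, the limit being the all-compound median minus 4 SD, cut at about 23% in these data, passing the limit was not always enough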;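 also: 0% = wells killed by 20 µM Hyamine and 100% = untreated DMSO cell wells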); details: HCT116 beta-catenin knockout viability, CellTiter-Glo, 60 h; at 10 µM; hits give low values

CCCCN(C)CCCNC(=O)Cn1c(=O)sc2ccccc21
inactive: growth inhibition [1] -8.58% | growth inhibition [2] -10.9% | viability increase [3] -3.13% | viability [4] 97.5% | inhibition [5] 1.33%

CCNC(=O)CCn1nc(-c2ccc(Cl)cc2)c2ccccc2c1=O
inactive: growth inhibition [1] -10.9% | growth inhibition [2] -10.1% | viability increase [3] -5.74% | viability [6] 49.5% | inhibition [5] 0.575%

CCCCSc1nc2c(c(=O)[nH]c(=O)n2C)n1CCc1ccccc1
inactive: growth inhibition [1] -16.6% | growth inhibition [2] -9.86% | viability increase [3] -3.38% | viability [6] 84.1% | viability [4] 85.9% | inhibition [5] 2.35%

CCCCCCC1C(C#N)=C(N)OC2=C1C(=O)CC(C)(C)C2 (stereo unspecified)
inactive: growth inhibition [1] -34.7% | growth inhibition [2] -40.1% | viability increase [3] -2.49% | viability [6] 102% | viability [4] 96.7% | inhibition [5] 0.505%

COC(=O)CNc1c(-c2ccccn2)nc2ccc(Br)cn12
inactive: growth inhibition [1] -20.4% | growth inhibition [2] 10.8% | viability increase [3] -2.57% | viability [6] 89.2% | inhibition [5] 0.175%

O=C(CCCCn1c(=O)[nH]c2ccsc2c1=O)NCC1CCCO1 (stereo unspecified)
inactive: growth inhibition [1] 2.62% | growth inhibition [2] -0.86% | viability increase [3] -3.45% | viability [6] 97.1% | inhibition [5] 1.61%

C(=C\c1ccccc1)/CN1CCN(c2ncnc3c2oc2ccccc23)CC1
inactive: growth inhibition [1] -2.64% | growth inhibition [2] -6.73% | viability increase [3] -3.8% | inhibition [5] 1.36%

Reference: PubChem BioAssay
